High-throughput results as filed in PubChem BioAssay.
HUVEC inhibit: inhibitors of HUVEC proliferation, primary screen, cell-based, 384-well | CellTiter-Glo luminescence, 72 h; hits give low values | 1.1% of 86,000 active | viability, % at 10 µM (by protocol) | AID 648, 2007;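 active = viability at or below 30%; inactive = viability above 30%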;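 note: 100% = median luminescence of DMSO-only cell control wells on each plate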
Lung fibro prol: antiproliferative effect on LL 47 fibroblasts – human, LL 47 cells, CellTiter-Glo luminescence, primary screen | LL 47 human lung fibroblast viability, ATP luminescence; hits give low values | viability, % at 10 µM | 1.1% of 85,000 active | AID 719, 2007;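 active = viability at or below 50% in the single dose screen; inactive = viability above 50%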;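 note: compound exposure lasted 72 h before the ATP readout; 100% = median luminescence of untreated cell-only wells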
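Material: Human LL 47 lung fibroblast cells | Input: 1,150 cells/well | Buffer or medium: IMEM plus 15% FBS | Compound dosing: 0.1% DMSO in all compound wells | Times: Overnight cell rest, 72 h compound treatment at 37 °C | Signal: CellTiter-Glo luminescence measuring cellular ATP | Measure: % viability versus median cells-only luminescence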
PTEN del growth: growth suppression of PTEN-null HCT116, primary screen, cell-based, CellTiter-Glo | 1.2% of 140,000 active | HCT116 PTEN-null viability, 60 h; hits give low values | viability, % at 10 µM;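 active = viability at or below a set limit, 4 SD under the median of all tested compounds, cut at about 3.7% in these data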;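 note: PTEN knockout HCT116 line with beta catenin targeted HCT116 as companion control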
HCT116 bCat-KO: primary screen for growth suppressors in beta-catenin knockout HCT116 cells (colon tumor, human); 1.5% of 140,000 active; HCT116 beta-catenin knockout viability, CellTiter-Glo, 60 h; hits give low values; viability, % at 10 µM; AID 818, 2007;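 active = viability at or under a set limit, the compound median less 4 SD, cut at about 6% in these data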;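 note: 0% = Hyamine 1622 control at 20 µM and 100% = untreated cell control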
H69AR inhibit: proliferation blockers of H69AR lung cancer cells, primary screen, cell-based, human, 86K library; 6% of 85,000 active; H69AR lung tumor viability, ATP luminescence, 72 h; hits give low values; viability, % at 10 µM;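 active = viability at or below 40%; inactive = viability above 40%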;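 note: multidrug resistant small cell line overexpressing MRP-1 efflux transporter; 100% = mean luminescence of untreated control wells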
* = called active by the depositor; · = no result shown. The full list was thinned out, with hits kept by preference.

SMILES | HUVEC inhibit | Lung fibro prol | PTEN del growth | HCT116 bCat-KO | H69AR inhibit
CC(CCc1ccccc1)NC(=O)N1CCOCC1 (stereo not drawn) | · | · | 104.4 | 97.2 | ·
CCOC(=O)N1CCN(C(=O)COc2cccc3c2CCN(Cc2ccccc2F)C3=O)CC1 | · | · | 83.1 | 86.0 | ·
Cc1ccc(C(=O)/C=C/c2ccco2)c(O)c1 | · | · | 71.4 | 85.3 | ·
COc1ccc(NS(=O)(=O)c2cc(C)ccc2NC(=O)c2cc(C)oc2C)cc1 | 38.9 | 55.5 | 12.0 | 10.9 | 29.4*
CC(=O)Nc1ccc(N=Cc2ccc[nH]2)cc1 | · | · | 93.9 | 101.6 | ·
COC(=O)[C@@H]1C[C@]2(OC(=O)c3ccccc3)C=CC(=O)C[C@@H]2N1C(=O)OCc1ccccc1 | · | · | 2.5* | 3.0* | ·
CN=C1c2cc3cc(OC)ccc3n2CCN1Cc1ccccc1 | 57.9 | 45.9* | 14.7 | 18.6 | 19.2*
Cc1cc(N2CCN(c3ccccc3)CC2)nc(-c2ccccc2O)n1 | 107.8 | 101.6 | 55.7 | 72.4 | 88.5
COc1cccc(-c2nc(CS(=O)(=O)CC(=O)Nc3cccc(C)c3C)c(C)o2)c1 | 100.4 | 97.3 | 96.9 | 92.8 | 1.5*
Cc1ccc2c(c1)c1c3n2CCN(C(=O)Cn2c(-c4ccccc4)noc2=O)C3CCC1 (stereo not drawn) | 91.7 | 97.5 | 60.5 | 68.7 | 86.3
Cc1nc2ccccc2n1CCc1nc2c3ccccc3nc(SCC#N)n2n1 | 28.4* | 77.5 | 76.1 | 81.9 | 22.5*
Cc1ccc(-n2sc3ccccc3c2=O)cc1 | · | · | 1.1* | 1.4* | ·
C/C(CC(=O)NCC(C)C)=N\NC(=O)COc1cc(C)c(Br)cc1Br | · | · | 101.8 | 105.3 | ·
COc1ccc(OCCNC(=O)c2ccccc2OCC(=O)Nc2ccc(NC(C)=O)cc2)cc1 | · | · | 78.3 | 80.7 | ·
Nc1ccc(Sc2nnnn2-c2ccccc2)c(Cl)c1 | 100.5 | 100.3 | 102.8 | 95.1 | 99.0
COc1ccc2c(C)nc(Nc3nc(C)cc(=O)[nH]3)nc2c1 | 2.6* | 8.6* | · | · | 22.7*
O=C(Nc1cccc(NC(=O)c2ccc(-c3ccc(Br)cc3)o2)c1)c1ccccc1 | 57.9 | 72.2 | 6.5 | 14.8 | 54.8
CCN1C(=O)/C(=C2\C=Cc3ccccc3N2CC)SC1=S | · | · | 84.5 | 95.6 | ·
CC(C)C(=O)Nc1ccc(C(=O)NCc2cccnc2)cc1 | 102.5 | 100.3 | 98.5 | 98.9 | 36.5*
COC(=O)C1=CN(CC2CCCO2)C=C(C(=O)OC)C1c1ccccc1C(F)(F)F (stereo not drawn) | 111.1 | 100.6 | 94.7 | 90.2 | 36.6*
Clc1ccc(/C=N/Nc2nc(Cl)nc3ccccc23)cc1 | · | · | 79.5 | 88.5 | ·
O=C(N/N=C/c1cn(-c2ccccc2)nc1-c1cc2ccccc2o1)c1cccnc1 | · | · | 3.5* | 7.3 | ·
COc1ccc(/C(O)=C/c2nc3ccccc3n(-c3ccccc3)c2=O)cc1 | 64.8 | 96.3 | 69.6 | 82.2 | 23.5*
C#CCCCCCCC#CCN(C)C | · | · | 92.4 | 94.1 | ·
Cc1ccc(Oc2ccc(-c3nnc(-c4ccccc4)o3)cc2[N+](=O)[O-])cc1C | · | · | 88.2 | 89.2 | ·
SMILES | HUVEC inhibit | Lung fibro prol | PTEN del growth | HCT116 bCat-KO | H69AR inhibit
OC(COCC(F)(F)C(F)(F)C(F)(F)C(F)F)Cn1c2ccc(Cl)cc2c2cc(Cl)ccc21 (stereo not drawn) | · | · | 1.7* | 2.2* | ·
CCOC(=O)N1CCC(n2c(SCC(=O)NCCC3=CCCCC3)nc3ccccc3c2=O)CC1 | 74.5 | 88.1 | 49.4 | 45.0 | 26.3*
Cn1c(N)c(C(=O)CCl)c(=O)n(C)c1=O | 89.2 | 76.0 | 94.3 | 85.4 | 3.0*
COc1cc(C2C(C#N)=C(N)Oc3cc(O)ccc32)cc2c1OCO2 (stereo not drawn) | 41.9 | 89.5 | 62.2 | 67.2 | 23.5*
CCN(CC(=O)NC1CCS(=O)(=O)C1)S(=O)(=O)c1ccc(C)c(C)c1 (stereo not drawn) | · | · | 97.5 | 94.6 | ·
CCCOC(=O)c1cccc(Nc2nc(-c3cccnc3)nc3ccccc23)c1 | · | · | 3.6* | 7.3 | ·
Cn1c(CCN2CCCCC2)nc2cc(NS(=O)(=O)c3ccc(Cl)cc3)ccc21 | 104.1 | 100.0 | 16.5 | 12.7 | 9.8*
Cc1cc(Cl)ccc1NC(=S)NCc1ccccc1Cl | · | · | 60.8 | 72.0 | ·
N/C(=N\OC(=O)CCC1CCCC1)c1cccnc1 | · | · | 95.8 | 99.7 | ·
Cc1cc(C)c2ccc(C(=O)O)nc2c1O | 82.6 | 93.0 | 83.3 | 69.0 | 38.5*
Cn1cc(C(=O)N/N=C/C(Br)=C/c2ccccc2)ccc1=O | · | · | 3.3* | 3.6* | ·
O=C(Cn1nnc(-c2ccccc2NC(=O)c2ccco2)n1)NC1CCCCC1 | 95.2 | 88.3 | 76.8 | 92.7 | 81.9
Cc1ccc(C(C#N)c2ccc(C(=O)c3ccc(F)cc3)cc2)cc1 (stereo not drawn) | 17.3* | 103.6 | 46.2 | 25.0 | 95.8
Clc1ccc2[nH]c3c(c2c1)CCc1cn[nH]c1-3 | 46.3 | 94.0 | 72.3 | 71.2 | 21.8*
Cn1c(N)c(C(=O)CCl)c(=O)n(Cc2ccccc2)c1=O | · | · | 35.6 | 36.2 | ·
COC(=O)c1oc2ccc(Br)cc2c1NC(=O)c1ccccc1 | 85.3 | 81.4 | 75.4 | 83.9 | 29.7*
CCN(CC)c1ccc2cc(C(=O)Nc3cccnc3N3CCOCC3)c(=O)oc2c1 | 59.8 | 63.7 | · | · | 21.1*
COC(=O)C(NC(C)=O)(Nc1nc2c(C)cc(C)cc2s1)C(F)(F)F (stereo not drawn) | 71.1 | 88.1 | 31.9 | 38.3 | 26.4*
O=C(CSc1nnc(SCc2cccc3ccccc23)s1)c1ccc2c(c1)OCO2 | · | · | 87.7 | 102.3 | ·
COC(=O)c1ccc(-c2ccco2)n1Cc1nc(-c2ccc(OC)c(OC)c2)oc1C | 80.5 | 88.6 | 48.0 | 43.2 | 35.6*
CCN(CC)CCNc1ncnc2c1sc1nc(N3CCOCC3)c3c(c12)CC(C)(C)SC3 | 7.2* | 2.6* | 1.5* | 1.6* | 2.6*
Oc1ccc(-c2nc3c4c(ncn3n2)-c2ccccc2CC42CCCC2)cc1 | · | · | 2.6* | 3.0* | ·
COc1ccccc1NC(=O)/C(=C/c1cccc([N+](=O)[O-])c1)c1ccccc1 | · | · | 64.8 | 74.8 | ·
CC12CN3CC(C)(CN(C1)C31C(=O)N(Cc3ccccc3)c3ccccc31)C2=O (stereo not drawn) | 88.4 | 91.8 | · | · | 85.6
COc1cc(C)c(C(C)C)cc1S(=O)(=O)N1CCN(C)CC1 | 90.8 | 95.7 | 104.5 | 101.5 | 87.4
O=C(CN1CCC(NC(=O)c2ccccc2F)CC1)NCc1ccc(F)cc1 | 88.8 | 101.8 | 86.7 | 90.9 | 3.2*
Nc1c(C(=O)OCC2CCCO2)c2nc3ccccc3nc2n1C1CCCC1 (stereo not drawn) | 53.7 | 70.5 | 19.8 | 23.4 | 14.6*
CCOc1ccc(CCNC(=O)C2CCN(c3nnc(-n4cccc4)s3)CC2)cc1 | 110.0 | 108.3 | 91.6 | 97.7 | 90.9
